Screens (PubChem)
In the library only some 1.7% were active in any assay of this set; here they are far more common.
STEP inh: inhibitors of human striatal-enriched phosphatase STEP. P54829. inhibition, % at 20 µM. recombinant STEP, OMFP fluorogenic substrate, fluorescence. 360,000 tested, 0.25% active. AID 588621;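 active = inhibition at 20 µM, scaled per plate between control wells, above about 37%, limit read from the data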;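 also: 0% = DMSO with enzyme and substrate and 100% = substrate only without enzyme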
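Material: STEP (striatal-enriched tyrosine phosphatase) enzyme, cell-free | Medium: 50 mM Bis-Tris pH 6.0 with 2.5 mM DTT and 0.005% Tween 20 | Read-out: Percent inhibition scaled to no-enzyme and uninhibited-enzyme controls, plate-pattern corrected | Signal: Fluorescence read at 480 nm ex / 540 nm em | Times: 20 min reaction, room temperature, in the dark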
LMPTP block: LMPTP (human) inhibition; inhibition, % at 20 µM; 360,000 tested, 0.22% active; recombinant LMPTP-A, OMFP fluorogenic substrate, fluorescence intensity;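 active = compounds that cut the enzyme signal by at least half of the control window in the single-dose screen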;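 also: plate controls were DMSO wells with enzyme plus substrate for no effect and substrate without enzyme for full effect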
Target sequence (P24666 whole entry, looked up): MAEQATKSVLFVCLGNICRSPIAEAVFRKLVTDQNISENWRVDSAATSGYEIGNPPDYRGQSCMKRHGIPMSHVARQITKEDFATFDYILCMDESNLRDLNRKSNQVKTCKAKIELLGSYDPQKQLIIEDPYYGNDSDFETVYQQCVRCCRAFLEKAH
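test system = LMPTP-A | amount = 0.625 nM LMPTP-A final | reagent = fluorogenic phosphatase substrate OMFP at 400 µM final | incubation = 50 min at room temperature | benchmarks = no-enzyme low control, uninhibited high control | medium = Bis-Tris pH 6.0, DTT, detergent | signal = fluorescence intensity of OMFP turnover product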
DNMT1 inh: inhibitors of human DNMT1; P26358; DNMT1 molecular beacon, Hinp1I cleavage, fluorescence; inhibition (reported as % activation of signal), % at 10 µM; 360,000 tested, 0.83% active; AID 588458; in the data active = inhibition above about 50%
SUMO1 PPI mod: modulators of human SUMO1-mediated protein-protein interactions | SUMO1 binding to a labelled peptide, TR-FRET, 1 h | inhibition, % at 20 µM | 360,000 tested, 0.33% active | P63165; in the data active = inhibition above about 37%
Target sequence (P63165 whole entry, looked up): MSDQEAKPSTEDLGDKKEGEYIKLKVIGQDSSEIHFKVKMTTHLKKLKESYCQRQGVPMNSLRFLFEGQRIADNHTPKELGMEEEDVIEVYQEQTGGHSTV
Scp1 inh: blocks human Scp-1 phosphatase activity; Q9GZU7; Recombinant Scp1, phosphopeptide, malachite green phosphate absorbance; inhibition, % at 20 µM; 340,000 tested, 0.88% active; AID 493091;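 active = inhibition above about 50% at 20 µM, limit read from the data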;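 also: plate controls were DMSO wells with enzyme for no effect and wells lacking enzyme for full effect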
Target sequence (Q9GZU7 76-261 limits assumed): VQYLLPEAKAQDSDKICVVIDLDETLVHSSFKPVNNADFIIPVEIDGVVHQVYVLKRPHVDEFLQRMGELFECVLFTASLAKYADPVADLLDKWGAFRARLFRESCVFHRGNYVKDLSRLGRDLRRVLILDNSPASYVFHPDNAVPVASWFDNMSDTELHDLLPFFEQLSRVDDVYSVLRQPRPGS
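assay system = SCP-1 phosphatase catalytic domain, residues 76-261 | buffer or medium = 50 mM Tris acetate pH 5.5, 0.005% Tween-20, 10 mM MgCl2 | incubation = enzyme reaction 45 min at room temperature, colour 5 min, stabilisation 30 min | signal = Phosphate-binding colour reagent, absorbance read at 630 nm | measure = % inhibition at 20 µM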
Scp1 confirm: Scp-1 (human) inhibition, single-dose confirmed | shares compounds with Scp1 inh | recombinant SCP-1 catalytic domain, phosphate release, malachite green absorbance | inhibition, % at 20 µM | 2,500 tested, 61% active | AID 540281;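 also: plate controls were DMSO with enzyme for no effect and buffer wells lacking enzyme for full effect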
MG interference: colorimetric interference in Scp-1 counter-screen. shares compounds with Scp1 inh. Colorimetric interference counterscreen, malachite green absorbance 630 nm. apparent inhibition (interference), % at 20 µM. 2,500 tested, under 10 active;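 also: compounds added after enzyme reaction finished so only phosphate colour detection is probed; plate controls were DMSO wells with completed Scp-1 reaction for no effect and substrate wells lacking enzyme for full effect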
Scp-1 Tm shift: binds human Scp-1, shifting its melting temperature; shares compounds with Scp1 inh; Recombinant SCP1, Sypro Orange thermal shift Tm; thermal shift relative to vanadate control, % at 40 µM; 1,500 tested, 25% active; AID 540329;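 active = substances whose mean melting-temperature shift, as a percentage of the reference inhibitor's shift, reaches about 5.3%, limit read from the data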;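 also: 0% = Tm of DMSO wells and 100% = Tm with sodium orthovanadate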
The depositor's hits bear a star; . = no result shown.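 The calls were made as follows, unless noted: active = inhibition of at least 30% at 20 µM; inactive = the rest.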

SMILES	STEP inh	LMPTP block	DNMT1 inh	SUMO1 PPI mod	Scp1 inh	Scp1 confirm	MG interference	others
Cc1ccc2[nH]c3c(=O)n(CC(=O)NCc4ccco4)ncc3c2c1	-0.6	5.8	24.0	5.8	52.0*	4.2	-13.4
C/C(=N\NC(=O)c1cc(Br)ccc1O)c1cccs1	4.7	-0.9	4.7	3.2	66.4*	69.4*	-7.3	Scp-1 Tm shift=-1.6
Cc1ccn2c(=O)nc(SCC(=O)NCc3ccco3)nc2c1	1.1	0.6	10.9	10.8	71.7*	35.3*	-11.4	Scp-1 Tm shift=-15.5
NC(=S)N/N=C/c1coc2cc(Br)ccc2c1=O	1.2	-0.1	0.4	-1.2	-14.4	.	.
Cc1ccc2nc(Cl)c(/C=N/NC(=O)c3ccccc3O)cc2c1	2.1	2.7	-3.1	6.2	72.5*	21.0	-5.2
CC(C)c1ccc(S(=O)(=O)N2CCN(CC(=O)Nc3ccc(Cl)cc3F)CC2)cc1	2.1	1.7	-6.2	-1.8	2.3	.	.
O=C(c1ccc(Cl)cc1)C1CCCN(Cc2cccn2-c2ccccn2)C1 (centres undefined)	-1.9	-0.9	0.9	0.8	-2.1	.	.
CC(=O)NS(=O)(=O)c1ccc(NC(=O)c2cc3c(=O)n4ccccc4nc3s2)cc1	1.1	0.8	3.7	-4.5	4.7	.	.
CC(C)CC1NC(=O)N(CC(=O)N2c3ccccc3NC(=O)C2(C)C)C1=O (centres undefined)	-2.1	-0.2	0.8	-1.2	9.2	.	.
Cc1ccc(CNC(=O)c2cc(=O)c3cc(C)ccc3o2)cc1	24.4	28.7	2.1	11.7	60.5*	19.8	-15.1
O=C(c1ccccn1)N1CCCC(N2CCN(c3cccc(C(F)(F)F)c3)CC2)C1 (centres undefined)	-0.7	-0.6	-3.5	-7.4	-3.5	.	.
CC12CCC(C[N+](C)(C)C1)C2(C)C (centres undefined)	0.0	-1.0	0.5	-2.9	85.9*	95.6*	-5.4	Scp-1 Tm shift=-5.1
O=C(CN1CCNCC1)N1CCOCC1	1.2	-0.7	-1.6	-0.4	.	.	.
O=C(NCc1ccccc1Cl)c1ccc(NC2=NC3CS(=O)(=O)CC3S2)cc1 (centres undefined)	-0.1	-0.7	6.3	-2.3	-1.2	.	.
CCOC(=O)c1ccc2c(c1)N(C)C(=O)c1ccccc1S2	-1.7	-0.8	0.4	-1.0	52.8*	2.9	-10.1
Cc1ccc(OC(C)C(=O)N2CCN(c3ccccn3)CC2)cc1 (centres undefined)	2.9	-0.2	0.9	5.7	-5.2	.	.
Cc1ccc(CNC(=O)CCNC(=O)c2ccc([N+](=O)[O-])cc2)cc1	-1.0	-0.7	-0.2	-22.2	-0.2	.	.
Cc1nn(CC(=O)Nc2ccccc2)c(=O)c2ccccc12	-11.9	-1.4	3.3	-1.1	69.9*	-3.5	-5.2
CN1CCN(NC(=O)c2cccc(Br)c2)CC1	-1.0	-0.7	-0.6	-0.5	-4.9	.	.
CC(=O)c1cccc(NC(=O)COC(=O)c2ccccc2C)c1	1.9	0.6	-0.2	-1.0	-7.2	.	.
CCC12CCCN3CCC4(C(=C(C(=O)OC)C1)Nc1ccccc14)C32 (centres undefined)	-3.2	1.8	-3.7	-0.8	61.4*	-9.9	-13.4
O=C(N/N=C/c1cccc(Br)c1)c1ccc(Br)cc1	20.8	59.7*	27.9	-3.5	103.7*	75.8*	-12.6	Scp-1 Tm shift=-6.8
CCOC(=O)CSc1[nH]c(=O)cc(C)c1C#N	-2.3	-1.3	1.0	-1.6	50.1*	-26.6	-22.4
CCC(=O)Nc1ccc(NC(=S)NC(=O)/C=C/c2ccccc2)cc1	12.3	-0.7	1.5	1.8	66.6*	-4.3	-15.6
O=C(Nc1ccc(C(=O)N2CCN(c3ccccn3)CC2)cc1)c1ccc(Br)o1	-0.2	1.3	-5.4	6.4	1.7	.	.
SMILES	STEP inh	LMPTP block	DNMT1 inh	SUMO1 PPI mod	Scp1 inh	Scp1 confirm	MG interference	others
CCN(c1ccc(NC(=O)COC(=O)/C=C/c2ccco2)cc1)C(C)C	2.2	-0.9	-4.6	-26.0	2.1	.	.
COC(=O)c1ccc(Nc2c([N+](=O)[O-])ccc3nonc23)cc1	-1.4	0.4	-0.7	-31.7	-9.0	.	.
CCOc1c(Br)cc(Br)cc1/C=C1\SC(N)=NC1=O	2.2	0.2	16.9	2.9	85.1*	8.6	-13.1
Cc1cccc(NC(=O)CSCC(=O)Nc2cc(Cl)ccc2N2CCN(C)CC2)c1	-0.5	0.3	-0.7	-1.2	-6.9	.	.
O=C1NC(=Nc2ccccc2)S/C1=C/c1cccs1	6.5	23.6	0.8	-10.5	75.6*	59.3*	-12.6	Scp-1 Tm shift=2.9
COc1ccccc1Cc1c(-c2ccccc2)nc2cc(C)c(Br)c(C)n12	.	2.9	.	-1.4	.	.	.
CS(=O)(=O)N(CC(=O)NCc1ccncc1)c1cc(Cl)ccc1Cl	-0.5	-1.0	-0.9	0.9	-0.3	.	.
CCOc1cc2[nH]c(=S)n(Cc3ccc(C(=O)NCCCN(CC)CC)cc3)c(=O)c2cc1OCC	-1.1	-0.1	-0.8	11.3	59.1*	-13.1	-10.9
O=C(c1cc(S(=O)(=O)N2CCOCC2)ccc1F)N(Cc1nnc(-c2ccccc2Cl)o1)C1CC1	2.2	-0.5	1.9	-0.5	54.8*	-14.5	-15.6
COc1ccc(NC(=O)CCNS(=O)(=O)c2cc(Br)ccc2Br)cc1S(N)(=O)=O	2.1	2.3	-2.2	0.9	1.8	-22.5	-18.6
CCN(CC)c1ncnc2c1ncn2[C@H]1CN(Cc2ccc(OC)cc2)C[C@@H](CO)O1	0.4	0.7	-1.5	-0.1	.	.	.
COC1=C(OC)C(=O)C(CCCCCCCCCCO)=C(C)C1=O	-4.3	0.3	-16.2	6.6	.	.	.
Cc1cccc(C(=O)OCC(=O)NC(=O)Cc2ccccc2)c1O	-0.4	1.6	-0.6	-1.9	-10.5	.	.
CN1C(=O)[C@@](O)(c2cn(C)c3ccccc23)c2cc(F)ccc21	.	0.5	.	-2.2	.	.	.
CC1(C(=O)NS(=O)(=O)c2ccc(F)cc2F)CCN1C(=O)c1cccc(F)c1 (centres undefined)	0.5	-0.7	-1.8	-0.5	.	.	.
Cc1ccc(C(=O)O)cc1-c1ccc(/C=C2\SC(=O)N(CC(=O)Nc3ccccc3)C2=O)o1	5.0	46.8	67.2*	9.7	72.7*	83.6*	-13.4	Scp-1 Tm shift=10.2*
C=CCN1C(=O)/C(=C\C(C)=C\c2ccccc2)SC1=S	0.6	-0.6	9.6	-5.0	5.5	.	.
